Data on six compounds can be found in ChEMBL document CHEMBL2057170, “Synthesis and binding properties of new selective ligands for the nucleobase opposite the AP site” (Bioorg Med Chem, 2012).

Structures are written as SMILES.

What all share (type): nucleic-acid assay
For assay [1], the system named is Nucleic Acid. The experiment in a line: Binding affinity to DNA 5'-d GCG TAC AP CAT GCG-3' 3'-d CGC ATG A GTA CGC-5' assessed as melting temperature pretreated for 5 mins in presence of 50 mM NaCl. The method in brief: (§1)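 UV thermal denaturation at 260 nm used 4 µM duplex (AP = THF) with or without 20 µM ligand in 10 mM HEPES-NaOH pH 7.0, 50 mM NaCl. Samples were preheated 5 min at 80 °C, then slowly cooled. Melts ran 20–80 °C at 1 °C/min. Tm came from non-linear fitting; ΔTm = Tm(+) − Tm(−).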

In assay [2] the test system is Nucleic Acid. The experiment in a line: Binding affinity to DNA 5'-d GCG TAC AP CAT GCG-3' 3'-d CGC ATG G GTA CGC-5' assessed as equilibrium association constant by SPR analysis in presence of 50 mM NaCl. The method in brief: (§2)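 SPR on BIACORE3000. Hairpin duplexes carrying the AP site (THF) opposite X were 5'-biotin-labelled and immobilized in HBS-N (pH 7.4, 150 mM NaCl). Binding was run in 10 mM HEPES-NaOH pH 7.0 with 50 mM NaCl at 25 °C. Ligand 0.05–2.00 µM was injected at 20 µl/min for 300 s, then 120 s dissociation. Ka came from steady-state affinity analysis with a one-site fit.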

The subject of assay [3] is Nucleic Acid. The assay is described as follows: Binding affinity to DNA 5'-d GCG TAC AP CAT GCG-3' 3'-d CGC ATG C GTA CGC-5' assessed as melting temperature pretreated for 5 mins in presence of 50 mM NaCl. The procedure, abridged:
as §1

For assay [4], the system named is Nucleic Acid. The experiment in a line: Binding affinity to DNA 5'-d GCG TAC AP CAT GCG-3' 3'-d CGC ATG C GTA CGC-5' assessed as equilibrium association constant by SPR analysis in presence of 50 mM NaCl. The method in brief: as §2
In assay [5] the test system is Nucleic Acid. The experiment in a line: Binding affinity to DNA 5'-d GCG TAC AP CAT GCG-3' 3'-d CGC ATG A GTA CGC-5' assessed as equilibrium association constant by SPR analysis in presence of 50 mM NaCl. The procedure, abridged:
as §2

In assay [6] the test system is Nucleic Acid. The experiment in a line: Binding affinity to DNA 5'-d GCG TAC AP CAT GCG-3' 3'-d CGC ATG G GTA CGC-5' assessed as melting temperature pretreated for 5 mins in presence of 50 mM NaCl. The method in brief:
as §1

Assay [7] relates to Nucleic Acid. The experiment in a line: Binding affinity to DNA 5'-d GCG TAC AP CAT GCG-3' 3'-d CGC ATG T GTA CGC-5' assessed as melting temperature pretreated for 5 mins in presence of 50 mM NaCl. The procedure, abridged: as §1
Assay [8] has as its system Nucleic Acid. The experiment in a line: Binding affinity to DNA 5'-d GCG TAC AP CAT GCG-3' 3'-d CGC ATG T GTA CGC-5' assessed as equilibrium association constant by SPR analysis in presence of 50 mM NaCl. The method in brief:
as §2

The subject of assay [9] is Nucleic Acid. The assay is described as follows: Binding affinity to DNA 5'-d GCG TAC AP CAT GCG-3' 3'-d CGC ATG G GTA CGC-5' assessed as melting temperature pretreated for 5 mins in presence of 100 mM NaCl. The method in brief:
(§3)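 UV thermal denaturation at 260 nm used 4 µM duplex (AP = THF) with or without 20 µM ligand in 10 mM HEPES-NaOH pH 7.0, 100 mM NaCl. Samples were preheated 5 min at 80 °C, then slowly cooled. Melts ran 20–80 °C at 1 °C/min. Tm came from non-linear fitting; ΔTm = Tm(+) − Tm(−).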

The subject of assay [10] is Nucleic Acid. The experiment in a line: Binding affinity to DNA 5'-d GCG TAC AP CAT GCG-3' 3'-d CGC ATG A GTA CGC-5' assessed as melting temperature pretreated for 5 mins in presence of 100 mM NaCl. The procedure, abridged: as §3
For assay [11], the system named is Nucleic Acid. The experiment in a line: Binding affinity to DNA 5'-d GCG TAC AP CAT GCG-3' 3'-d CGC ATG T GTA CGC-5' assessed as melting temperature pretreated for 5 mins in presence of 100 mM NaCl. The procedure, abridged:
as §3

For assay [12], the system named is Nucleic Acid. The assay is described as follows: Binding affinity to DNA 5'-d GCG TAC AP CAT GCG-3' 3'-d CGC ATG C GTA CGC-5' assessed as melting temperature pretreated for 5 mins in presence of 100 mM NaCl. The procedure, abridged:
as §3

Regarding `NCCCNCCCNCCCn1ccc(N)nc1=O`, the Tm in the assay with Nucleic Acid [1] was determined as 35.2 °C; in the assay on Nucleic Acid [3] it was 32.6 °C; in the assay with Nucleic Acid [6], 40.5 °C; in the assay on Nucleic Acid [7] it was 32.4 °C. The Ka in the assay with Nucleic Acid [2] stood at 0.039 ×10⁶ /M; in the assay with Nucleic Acid [4] it was 0.002 ×10⁶ /M; with Nucleic Acid [5], 0.002 ×10⁶ /M; in the assay on Nucleic Acid [8] it was 0.001 ×10⁶ /M.

Regarding `Cc1cn(CCCNCCCNCCCN)c(=O)[nH]c1=O`, the Tm in the assay on Nucleic Acid [1] was found to be 39.2 °C; with Nucleic Acid [3] it was 33.8 °C; in the assay on Nucleic Acid [6] it was 37.8 °C; in the assay on Nucleic Acid [7], 35.5 °C. Moreover, the Ka in the assay with Nucleic Acid [2] is 0.043 ×10⁶ /M; in the assay on Nucleic Acid [4], 0.063 ×10⁶ /M; with Nucleic Acid [5] it was 0.222 ×10⁶ /M; in the assay with Nucleic Acid [8], 0.053 ×10⁶ /M.

Regarding `NCCCNCCCN`, the Ka in the assay with Nucleic Acid [8] was less than 0.001 ×10⁶ /M.

For `NCCCNCCCNCCCn1cnc2c(=O)[nH]c(N)nc21`, the Tm in the assay with Nucleic Acid [9] was 40.9 °C; in the assay on Nucleic Acid [10] it was 40.4 °C; in the assay on Nucleic Acid [11], 38.1 °C; with Nucleic Acid [12], 40.8 °C. Moreover, the Ka is 0.047 ×10⁶ /M with Nucleic Acid [2], 6.3 ×10⁶ /M in the assay on Nucleic Acid [4], 0.016 ×10⁶ /M with Nucleic Acid [5] and 0.08 ×10⁶ /M with Nucleic Acid [8].

Consider `NCCCNCCCNCCCn1cnc2c(N)ncnc21`, for which the Tm with Nucleic Acid [9] stood at 40.8 °C; in the assay with Nucleic Acid [10] it was 40.4 °C; in the assay on Nucleic Acid [11], 43.7 °C; in the assay on Nucleic Acid [12], 34.6 °C. Moreover, the Ka came out at 0.087 ×10⁶ /M in the assay on Nucleic Acid [2], 0.01 ×10⁶ /M in the assay on Nucleic Acid [4], 0.057 ×10⁶ /M in the assay with Nucleic Acid [5] and 3.9 ×10⁶ /M with Nucleic Acid [8].

Consider `NCCCNCCCNCCCn1ccc(=O)[nH]c1=O`, for which the Tm with Nucleic Acid [1] came to 39.1 °C; in the assay with Nucleic Acid [3] it was 32.1 °C; with Nucleic Acid [6], 36.4 °C; in the assay with Nucleic Acid [7], 33.9 °C. The Ka in the assay with Nucleic Acid [2] came to 0.001 ×10⁶ /M; in the assay with Nucleic Acid [4], 0.022 ×10⁶ /M; with Nucleic Acid [5], 0.045 ×10⁶ /M; in the assay with Nucleic Acid [8], 0.027 ×10⁶ /M.
